Converted amounts (≈) assume the structure as drawn.
How the values were obtained:
Assay type in all cases: cell-based, human
[1] = system: IL-8 production in HFL-1 cells; assay: IL-8 production by TNF-α-stimulated HFL-1 cells; conditions: for IL-8 production reduced to (% of stimulated control): 1000 μg/ml, P<0.001; for IL-8 production reduced to (% of stimulated control) / concentration at which significant inhibition of IL-8 production was observed: TNF-α 24 h; for concentration at which significant inhibition of IL-8 production was observed: P<0.01
How it was run: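 HFL-1 fetal lung fibroblasts are grown in Ham's F-12 with 15% heat-inactivated FBS on collagen, then seeded at 5×10^4 cells/well and adhered overnight. Test compound is added in 1% FBS medium, with vehicle controls, followed by TNF-α 10 ng/ml for 24 h at 37 °C. Supernatant IL-8 is measured by sandwich ELISA, at least in duplicate. Data are mean±S.D. of three experiments, analysed by Student's t-test, with IC50 calculated from the ELISA data.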

IL-8 mRNA in HFL-1 cells = assay: RT-PCR analysis of IL-8 mRNA expression; conditions: TNF-α-stimulated HFL-1
[2] = system: eotaxin 1 production in HFL-1 cells; assay: eotaxin 1 production by TNF-α plus IL-4-stimulated HFL-1 cells; conditions: HFL-1, TNF-α/IL-4 stimuli for 48 h; calculated from ELISA data
How it was run: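 Collagen-plated HFL-1 cells are seeded at 5×10^4/well and adhered overnight. Test compound in 1% FBS medium, or vehicle, is added, and the cells are then stimulated with TNF-α 10 ng/ml plus IL-4 20 U/ml for 48 h at 37 °C. Eotaxin 1 in the supernatant is quantified by sandwich ELISA, with samples at least in duplicate. Values are mean±S.D. of three independent experiments, compared by t-test, and IC50 is derived from the ELISA data.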

HFL-1 cells = assay: cytotoxicity by LDH assay; conditions: calculated from LDH assay data; for CC30 (cytotoxicity), IL-8 condition: HFL-1, TNF-α stimuli for 24 h; for CC30 (cytotoxicity), eotaxin 1 condition: HFL-1, TNF-α/IL-4 stimuli for 48 h
How it was run: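 LDH leakage is measured in supernatants from the same HFL-1 cultures under both stimulation conditions: TNF-α 10 ng/ml for 24 h, or TNF-α plus IL-4 20 U/ml for 48 h. Test compound is in 1% FBS medium, and final EtOH or DMSO is mostly below 0.1%. LDH is read with a commercial LDH cytotoxicity kit.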

[3] = system: eotaxin 1 mRNA in HFL-1 cells; assay: RT-PCR analysis of eotaxin 1 mRNA expression; conditions: TNF-α plus IL-4-stimulated HFL-1

Eotaxin 1 IC50 [2]	IL-8 IC50 ([1]; HFL-1, TNF-α stimuli for 24 h, calculated from ELISA data)	SMILES	IL-8 production reduced to (% of stimulated control) [1]	concentration at which significant inhibition of IL-8 production was observed [1]	effect on IL-8 mRNA expression (IL-8 mRNA in HFL-1 cells)	CC30 (cytotoxicity), IL-8 condition (HFL-1 cells)	CC30 (cytotoxicity), eotaxin 1 condition (HFL-1 cells)	doses needed to inhibit IL-8 and eotaxin 1 production ([1]; IL-8 and eotaxin 1 production, HFL-1)	effect on eotaxin 1 mRNA expression [3]
25 µg/mL		CC1(C)[C@@H](O[C@H]2O[C@H](C(=O)O)[C@@H](O)[C@H](O)[C@H]2O[C@@H]2O[C@H](C(=O)O)[C@@H](O)[C@H](O)[C@H]2O)CC[C@]2(C)[C@H]3C(=O)C=C4[C@@H]5C[C@@](C)(C(=O)O)CC[C@]5(C)CC[C@@]4(C)[C@]3(C)CC[C@@H]12 [18α-GL, glycyrrhizin]	25%	more than 300 μg/ml	did not indicate significant effect	330 µg/mL (≈ 401 µM)	>1000 µg/mL		
		CC1(C)[C@@H](O[C@H]2O[C@H](C(=O)O)[C@@H](O)[C@H](O)[C@H]2O[C@@H]2O[C@H](C(=O)O)[C@@H](O)[C@H](O)[C@H]2O)CC[C@]2(C)[C@H]3C(=O)C=C4[C@@H]5C[C@@](C)(C(=O)O)CC[C@]5(C)CC[C@@]4(C)[C@]3(C)CC[C@@H]12 [GL, Glycyrrhizin]						~1 mg/mL	
>300 µg/mL	370 µg/mL	CC1(C)[C@@H](O[C@H]2O[C@H](C(=O)O)[C@@H](O)[C@H](O)[C@H]2O[C@@H]2O[C@H](C(=O)O)[C@@H](O)[C@H](O)[C@H]2O)CC[C@]2(C)[C@H]3C(=O)C=C4[C@@H]5C[C@@](C)(C(=O)O)CC[C@]5(C)CC[C@@]4(C)[C@]3(C)CC[C@@H]12 [18β-GL, glycyrrhizin]	25%	more than 300 μg/ml		>1000 µg/mL	>1000 µg/mL		did not inhibit it at the same doses
